Activity calls are given as the source filed them. The rule behind the calls is not given here.
What was measured:
[1] = biological target: Neurogenic locus notch homolog protein 1 (Mus musculus, UniProt Q01705); assay: Inhibition of recombinant mouse N-terminal FLAG-tagged Notch1 (1704 to 2531 residues) expressed in human LS174T cells assessed as reduction in doxycycline-induced NICD expression after 12 hrs by Bright-Glo luciferase reporter gene assay; type: cell-based
Method in brief: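 LS174T cells stably carrying a luciferase reporter under 12× RBP-J sites (β-globin promoter), 2 × 10^4 per well. After 12 h, doxycycline 50 ng/mL for 12 h induced Notch1(1704–2531). Then dox-free medium with compound, 0.1% DMSO, 12 h at 37 °C. Read by Bright-Glo luminescence, n = 3, with parallel FMCA viability.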

HPBALL [2] = assay: Effect on Notch1 mRNA expression in human HPBALL cells at 0.1 to 0.5 uM measured after 12 hrs; type: functional, cell-based
[3] = biological target: Neurogenic locus notch homolog protein 1 (Homo sapiens) (UniProt P46531); assay: Inhibition of Notch1 in human HPBALL cells assessed as reduction in NICD expression at 0.5 uM after 12 hrs in presence of proteasome inhibitor MG132 by Western blot analysis; type: cell-based
Chain of Neurogenic locus notch homolog protein 1 (Homo sapiens) (P46531 whole entry): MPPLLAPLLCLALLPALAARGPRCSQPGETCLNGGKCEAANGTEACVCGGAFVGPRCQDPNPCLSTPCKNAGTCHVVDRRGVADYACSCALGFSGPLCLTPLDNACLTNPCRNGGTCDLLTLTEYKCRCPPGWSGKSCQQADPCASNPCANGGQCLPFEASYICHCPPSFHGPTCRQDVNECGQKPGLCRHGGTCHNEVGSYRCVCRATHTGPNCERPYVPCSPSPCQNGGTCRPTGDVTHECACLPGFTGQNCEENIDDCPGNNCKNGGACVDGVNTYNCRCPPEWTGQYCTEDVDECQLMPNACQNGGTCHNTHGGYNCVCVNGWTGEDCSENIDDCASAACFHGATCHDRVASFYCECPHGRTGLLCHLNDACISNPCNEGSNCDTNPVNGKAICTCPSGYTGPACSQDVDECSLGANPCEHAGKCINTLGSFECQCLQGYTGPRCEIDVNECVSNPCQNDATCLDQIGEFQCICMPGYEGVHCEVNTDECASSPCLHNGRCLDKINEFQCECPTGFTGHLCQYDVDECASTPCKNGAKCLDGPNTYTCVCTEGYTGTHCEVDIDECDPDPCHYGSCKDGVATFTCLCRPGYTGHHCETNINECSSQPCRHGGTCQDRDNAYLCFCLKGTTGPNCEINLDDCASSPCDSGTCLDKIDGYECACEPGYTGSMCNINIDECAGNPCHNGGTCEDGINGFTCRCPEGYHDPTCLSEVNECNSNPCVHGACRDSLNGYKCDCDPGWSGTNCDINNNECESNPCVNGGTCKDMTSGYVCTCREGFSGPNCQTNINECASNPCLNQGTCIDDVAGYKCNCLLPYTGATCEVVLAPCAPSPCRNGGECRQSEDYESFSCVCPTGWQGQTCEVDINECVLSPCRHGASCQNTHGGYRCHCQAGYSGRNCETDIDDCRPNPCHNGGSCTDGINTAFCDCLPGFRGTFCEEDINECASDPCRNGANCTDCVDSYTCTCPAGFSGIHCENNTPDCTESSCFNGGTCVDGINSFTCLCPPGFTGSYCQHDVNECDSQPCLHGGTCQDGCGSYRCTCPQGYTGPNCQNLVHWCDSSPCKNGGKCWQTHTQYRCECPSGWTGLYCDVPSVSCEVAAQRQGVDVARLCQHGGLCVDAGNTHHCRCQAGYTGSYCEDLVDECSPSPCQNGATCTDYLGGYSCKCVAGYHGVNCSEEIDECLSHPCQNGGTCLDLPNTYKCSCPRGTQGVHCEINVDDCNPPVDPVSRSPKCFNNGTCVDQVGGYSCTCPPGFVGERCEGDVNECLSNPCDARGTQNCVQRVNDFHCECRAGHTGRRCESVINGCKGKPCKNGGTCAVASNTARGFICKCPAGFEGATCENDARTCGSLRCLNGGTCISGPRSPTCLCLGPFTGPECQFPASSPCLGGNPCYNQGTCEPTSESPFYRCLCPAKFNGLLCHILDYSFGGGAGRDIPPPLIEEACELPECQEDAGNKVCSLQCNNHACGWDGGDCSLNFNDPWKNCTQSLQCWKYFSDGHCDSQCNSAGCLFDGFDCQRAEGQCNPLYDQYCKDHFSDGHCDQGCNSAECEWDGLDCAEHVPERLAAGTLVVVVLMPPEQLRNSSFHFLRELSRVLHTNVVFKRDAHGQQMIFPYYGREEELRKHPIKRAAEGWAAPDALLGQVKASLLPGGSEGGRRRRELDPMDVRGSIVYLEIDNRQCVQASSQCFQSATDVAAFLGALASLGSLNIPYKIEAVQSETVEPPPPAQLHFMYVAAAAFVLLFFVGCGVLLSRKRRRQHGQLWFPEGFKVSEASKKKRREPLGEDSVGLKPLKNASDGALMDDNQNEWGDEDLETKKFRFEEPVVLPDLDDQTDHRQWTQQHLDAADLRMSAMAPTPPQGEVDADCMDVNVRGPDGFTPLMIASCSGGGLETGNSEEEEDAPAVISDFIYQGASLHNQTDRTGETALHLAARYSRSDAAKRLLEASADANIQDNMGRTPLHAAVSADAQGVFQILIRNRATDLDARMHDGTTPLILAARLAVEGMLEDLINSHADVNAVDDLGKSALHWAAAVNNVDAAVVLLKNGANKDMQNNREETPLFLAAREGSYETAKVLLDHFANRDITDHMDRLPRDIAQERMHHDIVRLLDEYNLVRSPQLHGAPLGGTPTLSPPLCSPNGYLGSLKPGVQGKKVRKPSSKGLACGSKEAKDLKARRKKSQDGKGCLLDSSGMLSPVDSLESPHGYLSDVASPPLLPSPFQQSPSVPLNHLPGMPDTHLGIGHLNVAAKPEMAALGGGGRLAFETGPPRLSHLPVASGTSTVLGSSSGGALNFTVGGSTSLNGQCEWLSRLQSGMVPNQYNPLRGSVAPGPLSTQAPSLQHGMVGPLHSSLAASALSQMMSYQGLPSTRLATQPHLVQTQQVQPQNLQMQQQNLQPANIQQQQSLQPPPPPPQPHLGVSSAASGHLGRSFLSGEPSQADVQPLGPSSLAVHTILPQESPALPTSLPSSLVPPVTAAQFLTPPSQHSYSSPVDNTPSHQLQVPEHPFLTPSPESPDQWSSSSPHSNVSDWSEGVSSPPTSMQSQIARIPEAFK
Method in brief: (§1)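 HPB-ALL cells at 1 × 10^6 per 6 cm dish, treated 12 h at 37 °C with compound plus proteasome inhibitor MG132 (18.5 μM). Lysates blotted on PVDF, probed for cleaved Notch1 (Val1744)/NICD with β-actin loading control, ECL detection.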

HPBALL [4] = assay: Down regulation of Notch1 expression in human HPBALL cells at 0.5 uM after 12 hrs by Western blot analysis; type: functional, cell-based
[5] = biological target: Neurogenic locus notch homolog protein 1 (Homo sapiens) (UniProt P46531); assay: Inhibition of Notch1 in human HPBALL cells assessed as reduction in HES1 expression after 72 hrs by Western blot analysis; type: cell-based
Method in brief: (§2)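 HPB-ALL cells at 5 × 10^5 per 6 cm dish in RPMI-1640/10% FBS containing a range of compound concentrations, 72 h at 37 °C. Lysates run on SDS-PAGE and PVDF; probed with anti-HES1 or anti-cleaved Notch1 (Val1744) for NICD, β-actin control, ECL read-out.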

[6] = biological target: Neurogenic locus notch homolog protein 1 (Homo sapiens) (UniProt P46531); assay: Inhibition of Notch1 in human HPBALL cells assessed as reduction in NICD expression at 0.5 uM after 12 hrs by Western blot analysis; type: cell-based
[7] = biological target: Neurogenic locus notch homolog protein 1 (Homo sapiens) (UniProt P46531); assay: Inhibition of Notch1 in human HPBALL cells assessed as reduction in NICD expression after 72 hrs by Western blot analysis; type: cell-based; method in brief: as §2
HEK293 = assay: Cytotoxicity against HEK293 cells after 72 hrs by fluorescence assay; type: cell-based; conditions: Homo sapiens, HEK293, 72 h
Method in brief: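 HEK293 cells at 1 × 10^4 per well in DMEM with 10% FBS and penicillin/streptomycin. Pre-incubated 24 h at 37 °C, then medium replaced with fresh medium holding a range of compound concentrations. Exposed 72 h; medium removed and proliferation read by fluorometric microculture cytotoxicity assay (FMCA).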

HPBALL [8] = assay: Cytotoxicity against human HPBALL cells after 72 hrs by alamar blue dye based fluorescence assay; type: functional, cell-based
Method in brief: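 HPB-ALL T-ALL cells at 1 × 10^4 per well in RPMI-1640 with 10% FBS and penicillin/streptomycin. Compound added at seeding over a concentration range; 72 h at 37 °C. AlamarBlue then added for 4 h and fluorescence read to give viability.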

HPBALL [9] = assay: Down regulation of Notch1 expression in human HPBALL cells at 0.5 uM after 12 hrs in presence of proteasome inhibitor MG132 by Western blot analysis; type: functional, cell-based; method in brief: as §1
[10] = biological target: Neurogenic locus notch homolog protein 1 (Mus musculus) (UniProt Q01705); assay: Inhibition of doxycycline-induced recombinant mouse N-terminal FLAG-tagged Notch1 (1704 to 2531 residues) activation expressed in human LS174T cells assessed as reduction in Hes1 level at 0.05 to 0.3 uM after 12 hrs by Western blot analysis; type: cell-based
Chain of Neurogenic locus notch homolog protein 1 (Mus musculus) (Q01705 whole entry, the tested form may be a part): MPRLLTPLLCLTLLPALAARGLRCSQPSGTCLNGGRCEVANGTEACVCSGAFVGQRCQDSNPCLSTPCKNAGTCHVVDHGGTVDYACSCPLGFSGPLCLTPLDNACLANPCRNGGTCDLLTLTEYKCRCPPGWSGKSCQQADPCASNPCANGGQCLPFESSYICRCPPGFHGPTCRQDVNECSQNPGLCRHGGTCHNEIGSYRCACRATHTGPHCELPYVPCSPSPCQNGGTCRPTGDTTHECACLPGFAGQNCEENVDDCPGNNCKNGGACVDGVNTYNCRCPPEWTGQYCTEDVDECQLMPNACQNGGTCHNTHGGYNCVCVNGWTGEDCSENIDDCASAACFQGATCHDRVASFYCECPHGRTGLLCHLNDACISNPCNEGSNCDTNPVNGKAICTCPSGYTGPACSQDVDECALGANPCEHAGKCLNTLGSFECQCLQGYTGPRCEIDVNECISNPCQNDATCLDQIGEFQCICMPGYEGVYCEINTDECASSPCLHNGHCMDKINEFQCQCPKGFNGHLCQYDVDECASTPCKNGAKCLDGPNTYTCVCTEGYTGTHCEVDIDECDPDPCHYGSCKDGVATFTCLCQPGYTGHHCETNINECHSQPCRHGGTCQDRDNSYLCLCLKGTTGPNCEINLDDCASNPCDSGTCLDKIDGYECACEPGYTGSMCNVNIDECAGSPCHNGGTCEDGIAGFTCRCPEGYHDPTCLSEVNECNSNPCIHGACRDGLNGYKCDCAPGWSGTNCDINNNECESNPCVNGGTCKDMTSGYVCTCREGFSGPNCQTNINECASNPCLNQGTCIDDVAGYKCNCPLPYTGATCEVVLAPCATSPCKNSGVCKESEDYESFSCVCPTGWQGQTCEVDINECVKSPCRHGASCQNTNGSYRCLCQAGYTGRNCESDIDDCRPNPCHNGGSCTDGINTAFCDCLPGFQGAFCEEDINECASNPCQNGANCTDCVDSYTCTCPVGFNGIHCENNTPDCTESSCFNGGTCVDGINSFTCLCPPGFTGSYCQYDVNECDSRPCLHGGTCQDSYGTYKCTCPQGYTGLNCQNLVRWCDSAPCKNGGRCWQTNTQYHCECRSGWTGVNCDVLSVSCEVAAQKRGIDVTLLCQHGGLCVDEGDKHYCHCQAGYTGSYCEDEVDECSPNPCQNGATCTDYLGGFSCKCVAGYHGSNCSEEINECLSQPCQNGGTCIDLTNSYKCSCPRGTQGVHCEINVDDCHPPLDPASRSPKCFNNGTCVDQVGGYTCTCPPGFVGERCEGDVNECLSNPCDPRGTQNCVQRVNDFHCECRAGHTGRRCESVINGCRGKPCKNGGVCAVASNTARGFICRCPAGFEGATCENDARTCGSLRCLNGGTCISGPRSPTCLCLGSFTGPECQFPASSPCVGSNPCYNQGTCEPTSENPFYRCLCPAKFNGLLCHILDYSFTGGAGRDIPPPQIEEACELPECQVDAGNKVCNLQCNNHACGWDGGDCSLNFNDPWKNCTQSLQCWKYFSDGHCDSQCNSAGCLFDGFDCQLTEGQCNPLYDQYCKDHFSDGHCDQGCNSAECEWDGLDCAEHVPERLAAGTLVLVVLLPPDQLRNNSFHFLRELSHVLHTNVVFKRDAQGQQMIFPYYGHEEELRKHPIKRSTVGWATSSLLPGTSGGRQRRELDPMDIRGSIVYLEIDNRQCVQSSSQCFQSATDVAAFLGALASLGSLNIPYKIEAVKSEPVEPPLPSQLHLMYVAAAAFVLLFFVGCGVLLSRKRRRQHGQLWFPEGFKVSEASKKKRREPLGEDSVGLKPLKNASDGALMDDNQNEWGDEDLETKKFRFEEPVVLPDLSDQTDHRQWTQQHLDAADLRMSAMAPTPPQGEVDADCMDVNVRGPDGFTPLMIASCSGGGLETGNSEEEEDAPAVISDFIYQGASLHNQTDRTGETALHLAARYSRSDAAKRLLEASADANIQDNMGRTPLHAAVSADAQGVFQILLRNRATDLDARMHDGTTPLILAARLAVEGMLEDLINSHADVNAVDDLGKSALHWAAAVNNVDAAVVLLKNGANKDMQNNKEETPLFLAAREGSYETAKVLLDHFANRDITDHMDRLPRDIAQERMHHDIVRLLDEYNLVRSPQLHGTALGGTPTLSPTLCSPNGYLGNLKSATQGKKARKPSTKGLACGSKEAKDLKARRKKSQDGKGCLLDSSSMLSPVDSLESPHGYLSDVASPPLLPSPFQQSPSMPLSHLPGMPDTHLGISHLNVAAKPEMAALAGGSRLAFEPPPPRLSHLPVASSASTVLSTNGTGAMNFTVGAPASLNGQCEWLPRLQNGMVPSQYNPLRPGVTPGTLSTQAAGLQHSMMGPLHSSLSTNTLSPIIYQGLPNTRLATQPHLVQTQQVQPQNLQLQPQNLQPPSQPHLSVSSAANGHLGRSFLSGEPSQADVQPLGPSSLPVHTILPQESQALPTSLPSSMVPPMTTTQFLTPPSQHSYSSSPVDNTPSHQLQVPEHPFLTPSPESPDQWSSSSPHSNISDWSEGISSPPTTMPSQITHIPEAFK
Method in brief: (§3)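 LS174T Notch assay cells at 1 × 10^6 per 6 cm dish, 12 h at 37 °C, then doxycycline 50 ng/mL for 12 h to induce FLAG-Notch1(1704–2531). Switched to fresh medium with compound for 12 h. Lysates probed by western blot with anti-FLAG, anti-cleaved Notch1 (Val1744), anti-HES1 or anti-HES5, β-actin control.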

[11] = biological target: Neurogenic locus notch homolog protein 1 (Mus musculus) (UniProt Q01705); assay: Inhibition of doxycycline-induced recombinant mouse N-terminal FLAG-tagged Notch1 (1704 to 2531 residues) activation expressed in human LS174T cells assessed as reduction in Hes5 level at 0.05 to 0.3 uM after 12 hrs by Western blot analysis; type: cell-based; method in brief: as §3
LS174T = assay: Inhibition of doxycycline-induced Notch1 (1704 to 2531 residues) expression in human LS174T cells after 12 hrs by Western blot analysis; type: functional, cell-based; method in brief: as §3
[12] = biological target: Neurogenic locus notch homolog protein 1 (Mus musculus) (UniProt Q01705); assay: Inhibition of doxycycline-induced recombinant mouse N-terminal FLAG-tagged Notch1 (1704 to 2531 residues) activation expressed in human LS174T cells assessed as reduction in NCID expression after 12 hrs by Western blot analysis; type: cell-based; method in brief: as §3
[13] = biological target: Neurogenic locus notch homolog protein 1 (Mus musculus) (UniProt Q01705); assay: Inhibition of doxycycline-induced recombinant mouse N-terminal FLAG-tagged Notch1 (1704 to 2531 residues) activation expressed in human LS174T cells assessed as reduction in NCID expression at 0.5 uM after 12 hrs in presence of proteasome inhibitor MG132 by Western blot analysis; type: cell-based

Chain of Neurogenic locus notch homolog protein 1 (Q01705 whole entry, the tested form may be a part): as above

CO[C@@H]1C[C@H](O[C@H]2CC[C@@]3(C)[C@H](CC[C@@H]4[C@@H]3CC[C@]3(C)[C@@H](C5=CC(=O)OC5)[C@@H](OC(C)=O)C[C@]43O)C2)O[C@H](C)[C@@H]1O
IC50 ([1]; read-out: IC50): 2700 nM

CO[C@@H]1C[C@H](O[C@H]2CC[C@@]3(C)[C@H](CC[C@@H]4[C@@H]3CC[C@]3(C)C(C5=CC(=O)OC5)=CC[C@]43O)C2)O[C@H](C)[C@@H]1O
IC50 ([1]; ls174t): Not Active

CO[C@H]1C[C@H](O[C@H]2CC[C@@]3(C)[C@H](CC[C@@H]4[C@@H]3CC[C@]3(C)[C@@H](C5=CC(=O)OC5)[C@@H](O)C[C@]43O)C2)O[C@@H](C)[C@@H]1O
IC50 ([1]; read-out: IC50): 2500 nM

C[C@]12CC[C@H](O)C[C@H]1CC[C@@H]1[C@@H]2CC[C@]2(C)[C@@H](C3=CC(=O)OC3)CC[C@]12O [DIGITOXIGENIN]
IC50 ([1]; ls174t): Not Active

CO[C@H]1C[C@H](O[C@H]2CC[C@@]3(C)[C@H](CC[C@@H]4[C@@H]3CC[C@]3(C)[C@@H](C5=CC(=O)OC5)CC[C@]43O)C2)O[C@@H](O)[C@@H]1O
IC50 ([1]; read-out: IC50): 2700 nM

CO[C@@H]1C[C@H](O[C@H]2CC[C@@]3(C)[C@H](CC[C@]4(O)[C@@H]3CC[C@]3(C)[C@@H](C5=CC(=O)OC5)CC[C@@]34O)C2)O[C@H](C)[C@@H]1O
IC50 ([1]; ls174t): Not Active

CO[C@H]1C[C@H](O[C@H]2CC[C@@]3(C)[C@H](CC[C@@H]4[C@@H]3CC[C@]3(C)[C@@H](C5=CC(=O)OC5)[C@@H](OC(C)=O)C[C@]43O)C2)O[C@@H](C)[C@@H]1O [OLEANDRIN]
IC50 ([1]; read-out: IC50): 120 nM | Activity (HPBALL [2]): inactive | inhibition [3]: inactive | Activity (HPBALL [4]): Active | inhibition [5]: Dose-dependent effect | inhibition [6]: Active | inhibition [7]: Dose-dependent effect | IC50 (HEK293): 28 nM | IC50 (HPBALL [8]): 14 nM | Activity (HPBALL [9]): Active | inhibition [10]: Active | inhibition [11]: Active | inhibition (LS174T): Dose-dependent effect | inhibition [12]: Dose-dependent effect | inhibition [13]: inactive

CO[C@@H]1C[C@H](O[C@H]2CC[C@@]3(C)[C@H](CC[C@@H]4[C@@H]3CC[C@]3(C)[C@@H](C5=CC(=O)OC5)CC[C@]43O)C2)O[C@H](C)[C@@H]1O
IC50 ([1]; read-out: IC50): 4200 nM

— ChEMBL document CHEMBL4251745, “The Notch Inhibitors Isolated from Nerium indicum” (J Nat Prod, 2018)
